Results on six compounds are retold here after ChEMBL document CHEMBL2069211, “Busseihydroquinones A-D from the roots of Pentas bussei” (J Nat Prod, 2012).

The source made the active and inactive calls. The rule behind the calls is not given here.

The nature of data set [1]: Toxicity against human MCF7 cells incubated for 48 hrs by PrestoBlue cell viability reagent based assay. Conditions: read-out: LD50. Put shortly: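 MCF-7 cells are grown in DMEM with 10% FBS, 2 mM L-glutamine and penicillin/streptomycin at 37 °C in 5% CO2. They are seeded for exponential growth and preincubated 24 h. Drug or DMSO vehicle (0.1% or 1.0% v/v) is then added for 48 h. PrestoBlue absorbance is read at 570 nm (600 nm reference). Viability is expressed as % of vehicle, six replicates, with repeated independent experiments.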

A short description of data set [2]: Selectivity index, ratio of LD50 for human MCF7 cells to IC50 for chloroquine-sensitive Plasmodium falciparum D6. The format is toxicity, cell-based. Conditions: read-out: Selectivity Index. Put shortly:
(§1)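 The selectivity index is the MCF-7 LD50 (48 h PrestoBlue assay) divided by the P. falciparum IC50 (SYBR Green I assay) for the same strain.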

Another data set deals with Staphylococcus aureus. Description: Antimicrobial activity against Staphylococcus aureus at 0.1 mg/disc incubated for 24 to 72 hrs by disc diffusion assay. The format is functional, organism-based. The method in brief:
(§2)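 Paper discs loaded with sample are laid on seeded agar plates, in triplicate under sterile conditions. Incubation is at 37 °C for E. coli, S. aureus and C. albicans, and at 25 °C for A. niger. Streptomycin (bacteria) and nystatin (fungi) serve as standards at 0.1 mg/100 μL. Sample solvents serve as controls.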
For orientation: A growth-free zone around the sample is the usual read-out of agar diffusion tests.

The test system of another data set is Escherichia coli. Description: Antimicrobial activity against Escherichia coli at 0.1 mg/disc incubated for 24 to 72 hrs by disc diffusion assay. It is filed as functional, organism-based. The method in brief: as §2
Data set [3] concerns Plasmodium falciparum. Description: Antiplasmodial activity against chloroquine-resistant Plasmodium falciparum W2 by SYBR green I-based assay. It is filed as functional, organism-based. Put shortly: (§3)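 Drug susceptibility is measured with the SYBR Green I-based in vitro malaria assay. Chloroquine and mefloquine run alongside as reference drugs. IC50 is the mean of at least 3 independent experiments.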

For data set [4], the system named is Plasmodium falciparum. Description: Antiplasmodial activity against chloroquine-sensitive Plasmodium falciparum D6 by SYBR green I-based assay. The format is functional, organism-based. Put shortly:
as §3

The nature of data set [5]: Selectivity index, ratio of LD50 for human MCF7 cells to IC50 for chloroquine-resistant Plasmodium falciparum W2. Conditions: read-out: Selectivity Index. The format is toxicity, cell-based. Put shortly:
as §1

The subject of a further data set is Candida albicans. Description: Antimicrobial activity against Candida albicans at 0.1 mg/disc incubated for 24 to 72 hrs by disc diffusion assay. The format is functional, organism-based. Put shortly:
as §2

A further data set relates to Aspergillus niger. Description: Antimicrobial activity against Aspergillus niger at 0.1 mg/disc incubated for 24 to 72 hrs by disc diffusion assay. It is filed as functional, organism-based. Put shortly:
as §2

`COC(=O)c1cc(OC)c2cc(O)c3c(c2c1O)C=CC(C)(CCC=C(C)C)O3` (racemic): in data set [1], the CC50 at 48 h was determined as 86.4 µM. In addition, the selectivity ratio in data set [2] worked out at 2.83; in data set [5] it was 1.02. Besides, the “inhibition zone (IZ)” value in the data set on Staphylococcus aureus, in the data set with Escherichia coli, in the data set with Candida albicans and with Aspergillus niger was “inactive” throughout. For the same compound, the IC50 (as a rule, the concentration needed to halve the response being measured) with Plasmodium falciparum [3] is 85 µM; in the data set on Plasmodium falciparum [4], 30.6 µM.
With `COc1cc(C(=O)O)c(O)c2ccc3c(c12)C=CC(C)(CCC=C(C)C)O3` (racemic) [BUSSEIHYDROQUINONE C], the CC50 at 48 h in [1] was over 272 µM. In addition, the results for the selectivity ratio in [2] and in [5] were over 8.32 and over 4.52, respectively. Moreover, the “inhibition zone (IZ)” value in the data set with Staphylococcus aureus, with Escherichia coli, in the data set on Candida albicans and in the data set on Aspergillus niger was “inactive” each time. For the same compound, the figures for the IC50 in the data set on Plasmodium falciparum [3] and with Plasmodium falciparum [4] were 60.1 µM and 32.6 µM, respectively.
As for `COc1cc(C(=O)O)c(O)c2ccc3c(c12)C=C1/C(=C(\C)C=O)CCC1(C)O3` (racemic) [BUSSEIHYDROQUINONE D], in [1], the CC50 at 48 h is over 262 µM. For the same compound, the figures for the selectivity ratio in data set [2] and in data set [5] were over 13.4 and over 3.27, respectively. The “inhibition zone (IZ)” value in the data set with Staphylococcus aureus, in the data set on Escherichia coli, with Candida albicans and with Aspergillus niger was “inactive” throughout. Further, the results for the IC50 in the data set on Plasmodium falciparum [3] and in the data set on Plasmodium falciparum [4] were 80.1 µM and 19.6 µM, respectively.
For `COC(=O)c1cc(OC)c2cc(OC)c(OC)c(O)c2c1O` [BUSSEIHYDROQUINONE A], the CC50 at 48 h in [1] turned out to be 304 µM. Also, the selectivity ratio in data set [2] is 8.44; in [5], 2.11. In addition, the “inhibition zone (IZ)” value in the data set on Staphylococcus aureus, in the data set on Escherichia coli, in the data set with Candida albicans and with Aspergillus niger was “inactive” each time. For the same compound, the IC50 came out at 144 µM with Plasmodium falciparum [3] and 36 µM in the data set on Plasmodium falciparum [4].
As for `COc1cc(C(=O)O)c(O)c2ccc3c(c12)C=CC(C)(C)O3` [BUSSEIHYDROQUINONE B], the CC50 at 48 h in data set [1] worked out at 374 µM. The figures for the selectivity ratio in data set [2] and in [5] were 13.4 and 2.96, respectively. The “inhibition zone (IZ)” value in the data set on Staphylococcus aureus, in the data set with Escherichia coli, in the data set with Candida albicans and in the data set with Aspergillus niger was “inactive” each time. The IC50 with Plasmodium falciparum [3] was 126 µM; in the data set with Plasmodium falciparum [4], 27.8 µM.
`OC(c1cc(C(F)(F)F)nc2c(C(F)(F)F)cccc12)C1CCCCN1` (stereo unspecified) [MEFLOQUINE] displayed an IC50 with Plasmodium falciparum [4] of 0.029 µM.
